UCH37 inh: human UCH37 deubiquitinating enzyme inhibition; Q9Y5K5; purified proteasome/UCH37, Ub-AMC cleavage fluorescence; inhibition, % (no concentration beside the values); 330,000 compounds, 0.33% hits;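 active = mean inhibition over replicate wells above about 20%, limit read from the data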;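 note: 0% = compound-free wells with enzyme and 100% = wells lacking proteasome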
Target sequence (Q9Y5K5 whole entry, looked up): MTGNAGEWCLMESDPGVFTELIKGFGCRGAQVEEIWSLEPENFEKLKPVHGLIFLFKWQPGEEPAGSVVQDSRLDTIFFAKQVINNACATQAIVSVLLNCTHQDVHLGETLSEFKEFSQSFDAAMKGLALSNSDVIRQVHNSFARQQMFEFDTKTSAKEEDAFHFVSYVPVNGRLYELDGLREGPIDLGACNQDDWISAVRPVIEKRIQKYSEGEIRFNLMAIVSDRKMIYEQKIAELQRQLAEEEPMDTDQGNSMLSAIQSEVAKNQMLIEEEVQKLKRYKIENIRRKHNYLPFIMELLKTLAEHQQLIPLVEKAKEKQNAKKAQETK
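Material: Human UCH37 enzyme supplied as purified proteasome complex | Schedule: 30 min preincubation with enzyme, 25 min cleavage at room temperature | Detection: AMC fluorescence 355/460 nm | Measure: % inhibition of Ub-AMC cleavage fluorescence | Controls: Wells without proteasome as full block, compound-free enzyme plus substrate as uninhibited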
NRP1-CendR mod: NRP-1/CendR interaction modulation. O14786. FAM-RPARPAR peptide binding to NRP-1, fluorescence polarization. inhibition, % at 25 µM. 360,000 compounds, 0.85% hits. AID 602438;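 active = inhibition or corrected inhibition above about 18%, plus a signal ratio from 0.5 to 1.5, limit read from the data, passing the limit was not always enough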
Fh CTSL1 inh: blocks F. hepatica cathepsin L1 in PFM18AAP counter-screen | recombinant F. hepatica cathepsin L1, Z-Leu-Arg-MCA fluorescence | inhibition, % at 5.96 µM | 300,000 compounds, 0.49% hits | AID 1906;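 active = inhibition above the mean of all tested compounds plus 3 SD, set per screening campaign, cut at about 17% in these data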;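 note: 0% = plate median of test compound wells and 100% = 1 µM Z-Phe-Ala-diazomethylketone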
DAGLB inhibitor: diacylglycerol lipase beta (human) inhibition; Q8NCG7; 340,000 compounds, 0.059% hits; inhibition, % at 5.17 µM; HEK293T DAGLB membrane lysate, EnzChek fluorogenic substrate; in the data active = inhibition above about 34%;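 note: 0% = enzyme with vehicle and 100% = wells lacking enzyme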
MT1-MMP act inh: MT1-MMP (human) activation inhibition | HT1080 RFP-PRO-GFP cells, GFP/RFP ratio fluorescence, overnight; percent of plate control window, DMSO zero | GFP/RFP ratio change, % at 20 µM | 360,000 compounds, 0.061% hits | AID 651647;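 active = GFP/RFP ratio change of at least 30% with cell ATP level not reduced by more than half and red fluorescence within 50% of control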
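Assay system: HT1080 cells carrying an RFP-PRO-GFP reporter | Dosing: Single dose of 20 µM compound, 1% DMSO final | Incubation: Cells overnight before dosing, compound overnight, 37 °C, 5% CO2 | Evaluation: GFP/RFP fluorescence ratio | Control set: DMSO and RFP-L50D-GFP cell wells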
* = called active by the depositor. Rows were chosen to be rich in hits. Some 1.5% of all compounds tested hit in one or more screens of this group.

What do the screens show for `C[C@H]1CCCC=C[C@@H]2C[C@H](O)C[C@H]2[C@H](O)C=CC(=O)O1`?
UCH37 inh: 5

What do the screens show for `CCOc1ccc(N2C(=O)/C(=C\c3cccs3)C(=O)NC2=S)cc1`?
UCH37 inh: 4; Fh CTSL1 inh: 3

Results for COC(=O)C1=C(c2ccc(F)cc2F)C[C@@H]2CC[C@H]1N2C(=O)N1CCCCC1 ?
UCH37 inh: 21*; NRP1-CendR mod: 22*; DAGLB inhibitor: -2; MT1-MMP act inh: 5

What do the screens show for `COC(=O)C1=C(c2ccc(F)cc2OCc2ccccc2)C[C@@H]2CC[C@H]1N2C(=O)NCCNC(C)=O`?
UCH37 inh: 2; NRP1-CendR mod: 30*; DAGLB inhibitor: -5; MT1-MMP act inh: -6

What do the screens show for `O=C1NC(=O)N(c2ccc(Br)cc2)C(=O)/C1=C/c1ccsc1`?
UCH37 inh: 2; NRP1-CendR mod: -29; Fh CTSL1 inh: 1; DAGLB inhibitor: 6; MT1-MMP act inh: -15

Results for O=C1NC(=O)C(=Cc2ccccc2[N+](=O)[O-])C(=O)N1 ?
NRP1-CendR mod: 25*; DAGLB inhibitor: 2; MT1-MMP act inh: 0

What do the screens show for `Fc1ccc(CNCCc2ccc3c(c2)OCO3)cc1`?
UCH37 inh: -1; NRP1-CendR mod: -2; Fh CTSL1 inh: -3; DAGLB inhibitor: -3; MT1-MMP act inh: 1

What do the screens show for `O=[N+]([O-])c1cc2c(cc1CNCCc1ccc3c(c1)OCO3)OCO2`?
NRP1-CendR mod: 37*; Fh CTSL1 inh: -1; DAGLB inhibitor: 0; MT1-MMP act inh: 4

What do the screens show for `CN(C)C(=O)CSc1nnc([C@@H](N)Cc2ccccc2)o1`?
UCH37 inh: 2; NRP1-CendR mod: -2; Fh CTSL1 inh: 33*; DAGLB inhibitor: -1; MT1-MMP act inh: 3

What do the screens show for `O=P(C(=NO)N1CCOCC1)(N1CCOCC1)N1CCOCC1`?
UCH37 inh: 7

What do the screens show for `CCN(CC)C(=O)c1ccc(NC(=O)COc2ccc([N+](=O)[O-])cc2Cl)cc1`?
NRP1-CendR mod: 31*; Fh CTSL1 inh: -1; DAGLB inhibitor: 3; MT1-MMP act inh: 5

What do the screens show for `CC(Cl)(Cl)C(=NP(=S)(N1CCOCC1)N1CCOCC1)N1CCOCC1`?
UCH37 inh: 1

Results for CCN(CC)C(=O)c1ccc2c(c1)C1C(Cl)C(Sc3ccccc3[N+](=O)[O-])CC1C(C(=O)O)N2 (stereo not drawn) ?
UCH37 inh: 7; NRP1-CendR mod: 46*; Fh CTSL1 inh: -1; DAGLB inhibitor: 22; MT1-MMP act inh: 69

How did O=C1c2ccccc2-c2cc3ccccc3cc21 do in these assays?
NRP1-CendR mod: 20; DAGLB inhibitor: -8; MT1-MMP act inh: 0

How did CN(C)c1ccc(N=Cc2c(O)n(CCC3=CCCCC3)c(=O)[nH]c2=O)cc1 do in these assays?
UCH37 inh: 1; NRP1-CendR mod: 61*; Fh CTSL1 inh: 1; DAGLB inhibitor: 4; MT1-MMP act inh: -69

How did COC(=O)C1=C(c2ccc(OC(F)(F)F)cc2)C[C@@H]2CC[C@H]1N2C(=O)N1CCC(C)CC1 do in these assays?
UCH37 inh: 1; NRP1-CendR mod: 29*; DAGLB inhibitor: -15; MT1-MMP act inh: 8

How did Cc1ccccc1N1C(=O)NC(=O)/C(=C\c2cc(Br)c(N3CCOCC3)o2)C1=O do in these assays?
UCH37 inh: 23*; NRP1-CendR mod: -98; Fh CTSL1 inh: 7; DAGLB inhibitor: 2; MT1-MMP act inh: -123

What do the screens show for `O=c1c2ccccc2nc(CSc2ncnc3nc[nH]c23)n1-c1ccccc1Cl`?
UCH37 inh: 2; NRP1-CendR mod: 14; Fh CTSL1 inh: 21*; DAGLB inhibitor: 3; MT1-MMP act inh: 0

Results for COC(=O)C1=C(c2cccc(C#N)c2)C[C@@H]2CC[C@H]1N2C(=O)NCCc1ccccc1 ?
UCH37 inh: 1; NRP1-CendR mod: 26*; DAGLB inhibitor: -1; MT1-MMP act inh: -2

Results for Cc1ccccc1C(=O)NN=Cc1ccc(Sc2ccccn2)o1 ?
UCH37 inh: 1

Results for O=c1[nH]c(=S)n(C2CC2)c(O)c1/C=N/Nc1cccc2ccccc12 ?
NRP1-CendR mod: -8; Fh CTSL1 inh: 3; DAGLB inhibitor: 14; MT1-MMP act inh: 2

Compound activity deposited in PubChem BioAssay by several laboratories.
